In brackets after ≈: the same amount, converted by molar mass.

The target in data set [1] is T1, Prostaglandin D2 receptor 2 (Homo sapiens, UniProt Q9Y5Y4).
T1 sequence (Q9Y5Y4 whole entry): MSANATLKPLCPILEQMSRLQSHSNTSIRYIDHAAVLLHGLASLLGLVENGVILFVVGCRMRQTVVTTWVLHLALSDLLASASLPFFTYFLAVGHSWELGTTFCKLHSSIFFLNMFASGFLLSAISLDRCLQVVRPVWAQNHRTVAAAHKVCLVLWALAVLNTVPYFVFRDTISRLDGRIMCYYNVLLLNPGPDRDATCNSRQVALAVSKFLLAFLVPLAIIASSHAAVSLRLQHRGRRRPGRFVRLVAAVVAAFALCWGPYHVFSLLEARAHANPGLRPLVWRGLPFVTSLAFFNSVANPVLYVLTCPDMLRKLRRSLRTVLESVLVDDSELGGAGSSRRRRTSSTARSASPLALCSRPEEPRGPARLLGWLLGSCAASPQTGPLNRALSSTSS
Nature of the data set: Displacement of [3H]PGD2 from human CRTH2 expressed in chinese hamster CHO cells by liquid scintillation counting. The data set is classed as cell-based. In a few lines:
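Scintillation proximity competition assay: 2–5 μg human CRTH2 cell membranes, 1.5 nM [3H]PGD2, WGA-SPA beads, 10 mM HEPES/KOH pH 7.4, 10 mM MnCl2, protease inhibitors, 1% DMSO; 90 min, room temperature, shaking. Nonspecific binding defined with 1 μM PGD2. Ki by Cheng–Prusoff, mean of ≥3 independent dose–response experiments.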

A short description of data set [2]: Percentage unbound in human plasma. The data set is classed as ADME, cell-free.
Data set [3] is described as follows: Percentage unbound in rat plasma. The data set is classed as ADME, cell-free.
Data set [4] in a line: Percentage unbound in mouse plasma. The data set is classed as ADME, cell-free.
Data set [5] is described as follows: Apparent permeability across human Caco2 cells at 1 uM after 2 hrs by LC/MS/MS analysis. It counts as ADME, cell-based. Particulars: Caco-2.
Data set [6] can be described thus: Lipophilicity, log D of the compound at pH 7.4. It counts as physicochemical. Particulars: buffer.
Data set [7] can be described thus: Clearance in BALB/c mouse at 5 mg/kg, po by LC/MS/MS analysis. The data set is classed as ADME, organism-based. Details: dose 5 mg/kg, route oral. Particulars: in vivo.
A short description of data set [8]: Half life in BALB/c mouse at 1 mg/kg, iv and 5 mg/kg, po by LC/MS/MS analysis. Particulars: in vivo. It counts as ADME, organism-based.
A short description of data set [9]: Thermodynamic solubility of the compound in aqueous solution at pH 7.4. It counts as physicochemical. Particulars: read-out: Therm_solubility.
Data set [10] has as its target T2, Prostaglandin D2 receptor 2 (Mus musculus, UniProt Q9Z2J6).
T2 sequence (Q9Z2J6 whole entry): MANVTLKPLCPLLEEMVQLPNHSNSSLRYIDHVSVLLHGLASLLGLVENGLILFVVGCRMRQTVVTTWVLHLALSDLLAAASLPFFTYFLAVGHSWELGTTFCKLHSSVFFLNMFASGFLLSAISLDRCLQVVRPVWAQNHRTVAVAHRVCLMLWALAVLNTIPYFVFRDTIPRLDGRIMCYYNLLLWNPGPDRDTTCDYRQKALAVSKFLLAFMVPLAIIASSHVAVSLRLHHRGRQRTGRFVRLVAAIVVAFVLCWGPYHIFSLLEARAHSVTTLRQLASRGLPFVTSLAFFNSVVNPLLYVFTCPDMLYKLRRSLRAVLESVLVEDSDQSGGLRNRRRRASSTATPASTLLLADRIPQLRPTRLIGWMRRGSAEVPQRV
The data set is described as follows: Displacement of [3H]PGD2 from mouse CRTH2 expressed in human HEK cells by liquid scintillation counting. The data set is classed as cell-based, HEK293. In a few lines: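 Mouse CRTH2 cDNA stably expressed in HEK293(EBNA) cells (hygromycin-selected) and membranes made by nitrogen cavitation. SPA competition uses 2–5 μg membranes, 1.5 nM [3H]PGD2, HEPES/KOH pH 7.4 with 10 mM MnCl2, 1% DMSO, 90 min at room temperature. Nonspecific binding defined with 1 μM PGD2. Ki by Cheng–Prusoff, ≥3 independent experiments.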

Data set [11] deals with T1, Prostaglandin D2 receptor 2. The data set is described as follows: Antagonist activity human CRTH2 expressed in chinese hamster CHO cells assessed as inhibition of PGD2-induced [35S]GTPgamma binding by liquid scintillation counting. The data set is classed as functional, cell-based. In a few lines: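 10 μg human CRTH2 membranes in 20 mM HEPES/KOH pH 7.4, 10 mM MgCl2, 10 μg/mL saponin, 3 μM GDP, 150 mM NaCl, 2% DMSO, 30 °C. Preincubated 10 min, then 0.15 nM [35S]GTPγS for 30 min; stopped by centrifugation. Antagonism tested against 80 nM PGD2. Nonspecific binding with 10 μM GTPγS. Run without BSA.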

Data set [12] deals with Prostaglandin E2 receptor EP2 subtype (Homo sapiens) (UniProt P43116). The data set is described as follows: Inhibition of EP2 receptor at 10 uM. Summed up:
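Selectivity screen: panel of 50 receptor and ion-channel targets, tested at 10 μM; EP2 by binding assay; GABA-gated Cl− channel from rat. Result expressed as % inhibition.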

A short description of data set [13]: Intrinsic clearance in human liver microsomes assessed per mg of protein at 1 uM by LC/MS/MS analysis. The data set is classed as ADME, Microsome.
Data set [14] is described as follows: Intrinsic clearance in rat liver microsomes assessed per mg of protein at 1 uM by LC/MS/MS analysis. The data set is classed as ADME, Microsome.
The nature of data set [15]: Oral bioavailability in BALB/c mouse at 5 mg/kg by LC/MS/MS analysis. Particulars: in vivo. The data set is classed as ADME, organism-based. Summed up: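 Mouse PK after a 5 mg/kg oral dose.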
Data set [16] in a line: Solubility of the compound at pH 7.4. The conditions noted are these: buffer. The data set is classed as physicochemical.
Data set [17] in a line: Solubility of the compound at pH 1.2. It counts as physicochemical. The conditions noted are these: buffer.
The nature of data set [18]: Half life in BALB/c mouse at 1 mg/kg, iv by LC/MS/MS analysis. It counts as ADME, organism-based. Particulars: in vivo. Details: dose 1 mg/kg, route intravenous.
Data set [19] in a line: Half life in BALB/c mouse at 5 mg/kg, po by LC/MS/MS analysis. The conditions noted are these: in vivo. Details: dose 5 mg/kg, route oral. The data set is classed as ADME, organism-based.
Data set [20] in a line: AUC in BALB/c mouse at 5 mg/kg, po by LC/MS/MS analysis. The data set is classed as ADME, organism-based. Also on record: dose 5 mg/kg, route oral. Particulars: plasma.
The target in data set [21] is T3, Prostaglandin D2 receptor (Homo sapiens, UniProt Q13258).
T3 sequence (Q13258 whole entry): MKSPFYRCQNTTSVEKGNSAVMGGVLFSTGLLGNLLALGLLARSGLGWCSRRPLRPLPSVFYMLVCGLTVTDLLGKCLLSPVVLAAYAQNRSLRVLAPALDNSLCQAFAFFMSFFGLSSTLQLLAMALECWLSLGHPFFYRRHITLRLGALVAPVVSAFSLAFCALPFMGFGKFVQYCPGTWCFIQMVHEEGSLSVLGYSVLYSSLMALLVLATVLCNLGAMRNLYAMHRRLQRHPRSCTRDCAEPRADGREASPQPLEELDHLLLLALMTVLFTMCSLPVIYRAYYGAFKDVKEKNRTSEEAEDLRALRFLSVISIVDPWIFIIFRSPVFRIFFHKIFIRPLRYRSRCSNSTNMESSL
The data set is described as follows: Binding affinity to DP1.

Data set [22] concerns the target Aldo-keto reductase family 1 member B1 (Homo sapiens, UniProt P15121). Nature of the data set: Antagonist activity at AR. It counts as functional.
For data set [23], the system named is Mus musculus. The data set is described as follows: Antiinflammatory activity in BALB/c mouse model assessed as inhibition of ovalbumin-induced eosinophil accumulation in bronchoalveolar lavage fluid at 3 mg/kg, po administered 1 hr prior to and 7 hrs after ovalbumin challenge for 3 days measured 8 hrs after final dose by cell counting. The conditions noted are these: Lung. It counts as functional. In a few lines: (§1)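 Compound given by oral gavage 1 h before and 7 h after each challenge. BAL taken 8 h after the last challenge. Total cells counted by hemocytometer; eosinophils counted on DiffQuik-stained cytospins. Reported as mean % inhibition ± SEM.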

For data set [24], the system named is Mus musculus. The data set is described as follows: Antiinflammatory activity in BALB/c mouse model assessed as inhibition of ovalbumin-induced eosinophil accumulation in bronchoalveolar lavage fluid at 10 mg/kg, po administered 1 hr prior to and 7 hrs after ovalbumin challenge for 3 days measured 8 hrs after final dose by cell counting. The data set is classed as functional. Particulars: Lung. In a few lines: as §1

The test system of data set [25] is Mus musculus. Nature of the data set: Antiinflammatory activity in BALB/c mouse model assessed as inhibition of ovalbumin-induced eosinophil accumulation in bronchoalveolar lavage fluid at 30 mg/kg, po administered 1 hr prior to and 7 hrs after ovalbumin challenge for 3 days measured 8 hrs after final dose by cell counting. It counts as functional. The conditions noted are these: Lung. In a few lines:
as §1

Data set [26] deals with Mus musculus. The data set is described as follows: Antiinflammatory activity in BALB/c mouse contact hypersensitivity model assessed as inhibition of FITC-mediated ear swelling at 3 mg/kg, po administered 1 hr prior to and 7 hrs after the FITC-challenge measured 24 hrs after final dose. The data set is classed as functional. In a few lines:
(§2)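 Female 9-week-old BALB/c mice sensitized on days 0 and 1 with 0.5% FITC in acetone/dibutyl phthalate (sham group: vehicle only). Right ear challenged on day 6 with 0.5% FITC. Compound given by oral gavage 1 h before and 7 h after challenge. Ear thickness measured before and 24 h after challenge. Reported as mean % inhibition ± SEM.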

Data set [27] has as its system Mus musculus. Nature of the data set: Antiinflammatory activity in BALB/c mouse contact hypersensitivity model assessed as inhibition of FITC-mediated ear swelling at 10 mg/kg, po administered 1 hr prior to and 7 hrs after the FITC-challenge measured 24 hrs after final dose. It counts as functional. In a few lines: as §2
Data set [28] deals with Mus musculus. Nature of the data set: Antiinflammatory activity in BALB/c mouse contact hypersensitivity model assessed as inhibition of FITC-mediated ear swelling at 30 mg/kg, po administered 1 hr prior to and 7 hrs after the FITC-challenge measured 24 hrs after final dose. The data set is classed as functional. In a few lines:
as §2

Data set [29] deals with T3, Prostaglandin D2 receptor. The data set is described as follows: Antagonist activity at DP1 by cAMP functional assay. Summed up:
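DP1 functional antagonism measured in a cAMP assay.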

Sequence of Prostaglandin E2 receptor EP2 subtype (Homo sapiens) (P43116 whole entry): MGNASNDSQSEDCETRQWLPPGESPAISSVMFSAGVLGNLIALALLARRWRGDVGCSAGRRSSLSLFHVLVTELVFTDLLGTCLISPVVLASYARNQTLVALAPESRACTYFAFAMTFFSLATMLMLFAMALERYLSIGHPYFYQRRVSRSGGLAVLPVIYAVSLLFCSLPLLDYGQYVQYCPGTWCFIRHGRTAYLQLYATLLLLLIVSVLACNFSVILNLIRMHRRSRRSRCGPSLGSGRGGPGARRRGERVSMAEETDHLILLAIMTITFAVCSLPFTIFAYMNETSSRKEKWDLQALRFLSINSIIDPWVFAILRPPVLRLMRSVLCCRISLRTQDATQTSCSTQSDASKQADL

Usually Ki stands for a dissociation constant, usually derived from enzyme kinetics or from competition with a known ligand. Higher therefore signals lower affinity. What is called fraction unbound is the share of the substance not bound to proteins or other matrix. Lower therefore signals little free substance. What is called Papp is the rate of passage across a membrane or cell layer, normalised by area and donor concentration. The logD is lipophilicity at a set pH, counting ionised and neutral species. The low end stands for lower lipophilicity, the high end for higher lipophilicity. In general, CL/F refers to the apparent clearance, not corrected for the fraction that reaches the circulation. For orientation: half-life means the time in which the quantity being followed falls by half. Read a low half-life as rapid decline. `CN(C)S(=O)(=O)c1cncc(C#Cc2cc(Cl)ccc2OCC(=O)O)c1` displayed a Ki in [1] of 37 nM. The results for the fraction unbound in [2], in [3] and in data set [4] were 0.033, 0.057 and 0.034, respectively. In [5], the apparent permeability (Papp) at 2 h, 1 µM turned out to be 1.8 ×10⁻⁶ cm/s. Besides, the log distribution coefficient (logD) in [6] was -1.4. Further, the apparent clearance (CL/F) in data set [7] was 13.3 mL/min/kg. Besides, the half-life in data set [8] is 4.4 h. Further, the solubility thermodynamic in data set [9] stood at 193 µg/mL (≈ 489 µM).
By IC50 is commonly meant the concentration that gives 50% inhibition. In general, inhibition refers to the percentage by which the read-out fell short of the control. What is called microsomal CLint is the rate of metabolic loss divided by the concentration. Read a low microsomal CLint as greater metabolic stability. A word on the bioavailability: it is dose-corrected exposure relative to a reference, in per cent. A high value points to much systemic uptake. One may read the solubility as the concentration that dissolves in the medium under given conditions. The term AUC denotes concentration integrated over time. The low end stands for less exposure, the high end for more exposure. Usually inhibition in vivo stands for the share of the control response that was lost under treatment. Regarding `CCCS(=O)(=O)c1ccc(C)c(C#Cc2cc(Cl)ccc2OCC(=O)O)c1`, the figures for the inhibitory constant (Ki) in data set [1], in data set [10] and in data set [21] were 2 nM, 2.4 nM and 1580 nM, respectively. In addition, the figures for the 50% inhibitory concentration (IC50) in data set [11], in data set [22] and in data set [29] were 7 nM, 172 nM and 10000 nM, respectively. Besides, the inhibition in data set [12] was 54%. The fraction unbound in data set [2] was 0.004; in [3], 0.004; in [4] it was 0.008. In addition, the intrinsic metabolic clearance (microsomal CLint) at 1 µM in data set [13] and in [14] was less than 10 µL/min/mg each time. For the same molecule, the apparent permeability (Papp) at 2 h, 1 µM in [5] came to 5.2 ×10⁻⁶ cm/s. The same molecule gave a CL/F in data set [7] of 16.7 mL/min/kg. In data set [15], the bioavailability was 80%. Besides, the solubility is 242 µg/mL (≈ 595 µM) in [16] and less than 2 µg/mL in data set [17]. Besides, the half-life is 1.7 h in [18] and 3.9 h in [19]. This molecule also displayed an AUC in data set [20] of 3730 ng·h/mL. Also, the inhibition in vivo at 3 mg/kg in the data set on Mus musculus [23] amounted to 29%; in the data set on Mus musculus [26] it was 23%. Moreover, the inhibition in vivo at 10 mg/kg with Mus musculus [24] was determined as 54%; in the data set with Mus musculus [27] it was 56%. Further, the inhibition in vivo at 30 mg/kg in the data set on Mus musculus [25] turned out to be 81%; in the data set with Mus musculus [28], 52%.

These data come from ChEMBL document CHEMBL1914440, “Discovery of potent, selective, and orally bioavailable alkynylphenoxyacetic acid CRTH2 (DP2) receptor antagonists for the treatment of allergic inflammatory diseases” (J Med Chem, 2011).
